Screening data (PubChem)
Sampled rows, rich in hits. Any-hit rate of the full collection: about 0.58%.
V1aR counter = agonists of human V1a receptor, primary screen, counter-screen for OXTR agonist project, fluorescence, CHO-V1R cells; Fluo-8 calcium fluorescence, agonist mode; 0% DMSO, 100% 3 nM vasopressin; Vasopressin V1a receptor (Homo sapiens), P37288; 320,000 compounds, 0.25% hits; activation, % at 3 µM;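 active means activation above the mean activation of all tested compounds plus 3 SD, per screening run, cut at about 20% in these data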;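 further: signal is peak over basal fluorescence ratio across a 100 second FLIPR read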
OXTR agonist = human OXTR agonists, primary screen, fluorescence, CHO-OTR cells, Fluo-8 calcium; 320,000 compounds, 0.32% hits; activation, % at 3 µM; Fluo-8 calcium fluorescence; normalized: DMSO 0%, oxytocin 100%; Oxytocin receptor (Homo sapiens), P30559; AID 2435, 2010;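 active means activation above the mean of all tested compounds plus 3 SD, cutoff set per screening run, cut at about 20% in these data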;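 further: peak over basal fluorescence ratio from a 100 s FLIPR kinetic read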
TRPML3 agonist = human TRPML3 channel agonists, primary screen, cell-based, HEK293 TRPML3-YFP, Fluo-8 calcium fluorescence, 3 µM; Mucolipin-3 (Homo sapiens), Q8TDD5; 100% = the carbachol control signal; activation, % at 3 µM; 220,000 compounds, 0.29% hits; AID 1448, 2008;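 active means activation above its plate's cutoff, the mean activation of the plate's test wells plus 3 SD, cut at about 12% in these data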
Target sequence (Q8TDD5 whole entry, looked up): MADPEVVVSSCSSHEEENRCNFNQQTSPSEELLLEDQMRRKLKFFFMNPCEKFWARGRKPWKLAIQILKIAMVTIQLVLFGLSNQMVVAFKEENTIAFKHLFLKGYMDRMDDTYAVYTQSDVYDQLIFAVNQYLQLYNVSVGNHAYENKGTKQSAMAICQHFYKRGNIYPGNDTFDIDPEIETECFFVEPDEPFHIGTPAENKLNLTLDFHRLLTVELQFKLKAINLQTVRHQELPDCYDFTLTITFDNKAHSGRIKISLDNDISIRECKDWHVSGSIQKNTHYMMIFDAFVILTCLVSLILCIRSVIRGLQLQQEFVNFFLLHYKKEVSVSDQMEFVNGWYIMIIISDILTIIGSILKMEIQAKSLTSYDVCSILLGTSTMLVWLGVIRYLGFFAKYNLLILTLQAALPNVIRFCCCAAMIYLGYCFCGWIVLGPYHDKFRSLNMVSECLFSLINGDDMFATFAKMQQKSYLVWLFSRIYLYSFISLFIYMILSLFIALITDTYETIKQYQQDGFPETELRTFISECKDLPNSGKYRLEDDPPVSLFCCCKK
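Test system: TRPML3-YFP stable HEK293 cells. Doses: single point at 3 µM. Incubation: dye loading 1 h 37 °C then 30 min ambient, 125 s read. Signal: Fluo-8 calcium dye fluorescence, ex 470-495, em 515-575 nm. Measure: percent activation from peak-to-basal fluorescence ratio, scaled between DMSO and carbachol.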
OXTR potentiator = human OXTR potentiators, primary screen, fluorescence, CHO-OTR cells, Fluo-8 calcium; activation, % at 3 µM; AID 2445, 2010; Fluo-8 calcium fluorescence, potentiator mode; 0% = oxytocin EC15, 100% = EC100; 320,000 compounds, 0.061% hits;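 active means activation above that plate's cutoff, the mean activation of tested compounds plus 3 SD, cut at about 6.6% in these data, passing the limit was not always enough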
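Replication – single well per compound, singlicate · Assay system – CHO cell line stably expressing human OTR · Timing – 6 min pre-incubation, 100 s read · Measure – normalized max/min fluorescence ratio, % activation · Doses – 3.0 µM, one dose · Detection – Fluo-8 calcium dye fluorescence · Probe or stimulus – oxytocin near EC15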
TRPN1 ag = zebrafish TRPN1 channel agonists, primary screen, cell-based, HEK293, calcium fluorescence; 220,000 compounds, 0.18% hits; activation, % at 3 µM; HEK293 zebrafish TRPN1-YFP, Fluo-8 calcium fluorescence; 100% = response to 87 µM carbachol; AID 1424, 2008; transient receptor potential cation channel N1 (TRPN1/NompC), Danio rerio;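 active means activation above its plate's cutoff, the mean activation of test wells on that plate plus 3 SD, cut at about 19% in these data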
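Control set: carbachol 87 µM as high control, DMSO as low control; system: HEK293 stable line with zebrafish TRPN1-YFP; read-out: % activation versus carbachol response; detection: intracellular calcium fluorescence with Fluo-8; doses: single test compound dose, 3 µM nominal, 0.3% DMSO; schedule: dye 1 h 37 °C plus 30 min RT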
TRPN1 ag 2 = zebrafish TRPN1 channel agonists, counter-screen for TRPML3 agonist project, cell-based, HEK293 TRPN1-YFP, Fluo-8 calcium. shares compounds with TRPML3 agonist. Fluo-8 calcium fluorescence; scaled: carbachol wells 100%, DMSO wells 0%. activation, % at 3 µM. 310 compounds, 10% hits. AID 1525, 2009;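 active means mean activation over replicates above a set limit taken from the earlier TRPN1 channel primary screen, cut at about 19% in these data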
TRPML3 ag conf = human TRPML3 channel agonists, confirmation, cell-based, HEK293 TRPML3-YFP, Fluo-8 calcium, triplicate; 310 compounds, 80% hits; shares compounds with TRPML3 agonist; activation, % at 3 µM; Fluo-8 calcium fluorescence; 100% set by carbachol, 0% by DMSO;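 active means activation above a set limit derived from the earlier primary screen, cut at about 12% in these data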
Large screens that a line does not name were inactive (follow-up assays come after a bar, where shown).

CC1(C)CN=C(Nc2ccc(F)c(F)c2)S1	none
COC(=O)C1=C(c2cccc(C#N)c2)C[C@@H]2CC[C@H]1N2C(=O)NCC1CC1	none (no result: TRPML3 agonist, TRPN1 ag)
COC(=O)C1=C(c2ccc(F)cc2OCc2ccccc2)C[C@@H]2CC[C@H]1N2C(=O)N1CCC(O)CC1	none (no result: TRPML3 agonist, TRPN1 ag)
O=c1cc(C(F)(F)F)c2cc3c4c(c2o1)CCCN4CCC3	V1aR counter 152.2, OXTR agonist 168.9
Cc1cc2c(C(F)(F)F)cc(=O)oc2c2c1NCCC2	none
O=C(COc1ccc(Br)cc1)N1CCN(Cc2ccc3c(c2)OCO3)CC1	none (no result: TRPML3 agonist, TRPN1 ag)
COc1ccc(CNCCc2c(C)[nH]c3ccc(OC(F)(F)F)cc23)c(OC)c1	V1aR counter 41.0, OXTR agonist 40.6 (no result: TRPML3 agonist, TRPN1 ag)
O=C1NC(=O)C(=C/C=C/c2coc3ccc(Br)cc3c2=O)C(=O)N1	OXTR agonist 39.6
CC1(C)CN=C(Nc2ccc(F)c(Cl)c2)S1	V1aR counter 27.0
C/C=C(\C)C(=O)OC1C(C)=C2C(C1OC(=O)CCCCC)C(C)(OC(C)=O)CC(OC(=O)CCC)C1(O)C2OC(=O)C1(C)O (stereo unspecified)	V1aR counter 65.2, OXTR agonist 62.3 (no result: TRPML3 agonist, TRPN1 ag)
COc1ccc2[nH]c(C)c(CCNCc3cc(OC)c(OC)c(OC)c3)c2c1	none
Nc1ccc2ccc3cccc[n+]3c2c1	V1aR counter 92.4, OXTR agonist 38.2 (no result: TRPML3 agonist, TRPN1 ag)
Cc1c(Br)c(=O)oc2cc(OCC(=O)N3C[C@H]4C[C@@H](C3)c3cccc(=O)n3C4)ccc12	none (no result: TRPML3 agonist, TRPN1 ag)
COC(=O)C1=CCCN(C)C1	TRPML3 agonist 19.8 | TRPN1 ag 2 inactive | TRPML3 ag conf 45.8
N#C/C=C/C#N	none (no result: TRPML3 agonist, TRPN1 ag)
O=C(N/N=C/c1c(O)n(CCc2ccccc2)c(=O)[nH]c1=O)c1ccccc1	none
Cn1c(O)c(/C=C/C=Nc2ccccc2)c(=O)n(C)c1=S	V1aR counter 47.4, OXTR agonist 93.0
CN1/C(=C\C=C2C(=O)NC(=S)NC2=O)C(C)(C)c2ccccc21	TRPML3 agonist 31.5, TRPN1 ag 57.4 (no result: V1aR counter, OXTR agonist, OXTR potentiator)
O=[N+]([O-])c1cccc(CN2CCN(Cc3ccc(Br)cc3)CC2)c1	none
O=[N+]([O-])c1ccc(N2CCCCCC2)c2nonc12	V1aR counter 534.2, OXTR agonist 412.8 (no result: TRPML3 agonist, TRPN1 ag)
CN1C(=O)C(=Cc2sc(=O)n(-c3ccccc3)c2N2CCCCC2)C(=O)N(C)C1=O	TRPN1 ag 29.1 (no result: V1aR counter, OXTR agonist, OXTR potentiator)
O=[N+]([O-])c1ccc(NCc2ccccc2)c2nonc12	V1aR counter 691.5, OXTR agonist 692.8, TRPML3 agonist 215.7, TRPN1 ag 332.1
O=C1NC(=O)C(=Cc2csc3ccccc23)C(=O)N1	OXTR agonist 24.0
CCc1ccc(NP(=O)(Oc2ccccc2F)Oc2ccccc2F)cc1	none
COc1ccc(C(c2ccc(OC)cc2)C(Cl)(Cl)Cl)cc1	none (no result: TRPML3 agonist, TRPN1 ag)
CC(C(=O)Nc1ccc(Br)cc1C(=O)c1ccccc1)N1CCCCC1 (stereo unspecified)	OXTR potentiator 11.9
O=[N+]([O-])c1ccc(NCc2ccc(Cl)cc2)c2ccncc12	none (no result: TRPML3 agonist, TRPN1 ag)
Cn1c(O)c(C=Nc2ccc(Br)cc2)c(=O)n(C)c1=O	none (no result: TRPML3 agonist, TRPN1 ag)
